Test results from ChEMBL document CHEMBL1157987, “Acylated flavonol glycosides from leaves of Stenochlaena palustris” (1999).
Values after ≈ are worked out from the molar mass of the structure shown.

Assays:
Format in all cases: functional
Micrococcus luteus = assay: Antibacterial activity against Micrococcus luteus ATCC 9341 after 20 hrs by MTT assay; details: ATCC 9341, 20 h
How it was run: (§1)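 Overnight cultures in nutrient broth at 37 °C, diluted to ca. 10⁵ cells/mL in fresh medium. Compounds from 1 mg/mL MeOH stocks dried in wells, redissolved in DMSO plus broth and culture, then twofold serial dilutions in bacterial suspension. Plates held 20 h at 37 °C in moist atmosphere; 0.25% aqueous MTT added, 4 h further incubation; living bacteria seen as violet turbidity.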

[1] = tested on: Staphylococcus epidermidis; assay: Antibacterial activity against Staphylococcus epidermidis ATCC 12228 after 20 hrs by MTT assay; details: ATCC 12228, 20 h; how it was run: as §1
Staphylococcus aureus = assay: Antibacterial activity against Staphylococcus aureus ATCC 25923 after 20 hrs by MTT assay; details: ATCC 25923, 20 h; how it was run: as §1
Bacillus cereus = assay: Antibacterial activity against Bacillus cereus ATCC 10702 after 20 hrs by MTT assay; details: ATCC 10702, 20 h; how it was run: as §1

Row | Compound | MIC (Micrococcus luteus) | MIC [1] | MIC (Staphylococcus aureus) | MIC (Bacillus cereus)
1 | O=C(N[C@H](CO)[C@H](O)c1ccc([N+](=O)[O-])cc1)C(Cl)Cl [CHLORAMPHENICOL] | 2 µg/mL (≈ 6.19 µM) | 4 µg/mL (≈ 12.4 µM) | 4 µg/mL (≈ 12.4 µM) | 2 µg/mL (≈ 6.19 µM)
2 | COc1cc(/C=C/C(=O)OC[C@H]2O[C@@H](Oc3c(-c4ccc(O)cc4)oc4cc(O)cc(O)c4c3=O)[C@H](O)[C@@H](OC(=O)/C=C\c3ccc(O)cc3)[C@@H]2O)ccc1O [STENOPALUSTROSIDE B] | 16 µg/mL (≈ 20.8 µM) | 64 µg/mL (≈ 83 µM) | 32 µg/mL (≈ 41.5 µM) | 8 µg/mL (≈ 10.4 µM)
3 | O=C(/C=C\c1ccc(O)cc1)OC[C@H]1O[C@@H](Oc2c(-c3ccc(O)cc3)oc3cc(O)cc(O)c3c2=O)[C@H](O)[C@@H](OC(=O)/C=C\c2ccc(O)cc2)[C@@H]1O [STENOPALUSTROSIDE A] | 8 µg/mL (≈ 10.8 µM) | 2 µg/mL (≈ 2.7 µM) | 16 µg/mL (≈ 21.6 µM) | 4 µg/mL (≈ 5.4 µM)
4 | O=C(/C=C/c1ccc(O)cc1)OC[C@H]1O[C@@H](Oc2c(-c3ccc(O)cc3)oc3cc(O)cc(O)c3c2=O)[C@H](O)[C@@H](OC(=O)/C=C/c2ccc(O)cc2)[C@@H]1O | > 256 µg/mL | > 256 µg/mL | > 256 µg/mL | > 256 µg/mL

The remaining lines, values ahead:

Row | MIC (Micrococcus luteus) | MIC [1] | MIC (Staphylococcus aureus) | MIC (Bacillus cereus) | Compound
5 | > 256 µg/mL | > 256 µg/mL | > 256 µg/mL | > 256 µg/mL | COc1cc(C(O)C(CO)Oc2ccc(/C=C/C(=O)OC[C@H]3O[C@@H](Oc4c(-c5ccc(O)cc5)oc5cc(O)cc(O)c5c4=O)[C@H](O)[C@@H](OC(=O)/C=C/c4ccc(O)cc4)[C@@H]3O)cc2OC)ccc1O (some centres not stated) [STENOPALUSTROSIDE E]
6 | > 256 µg/mL | > 256 µg/mL | > 256 µg/mL | > 256 µg/mL | O=C(/C=C/c1ccc(O)cc1)OC[C@H]1O[C@@H](Oc2c(-c3ccc(O)cc3)oc3cc(O)cc(O)c3c2=O)[C@H](O)[C@@H](O)[C@@H]1O [TILIROSIDE]
7 | > 256 µg/mL | > 256 µg/mL | > 256 µg/mL | > 256 µg/mL | COc1cc(/C=C/C(=O)OC[C@H]2O[C@@H](Oc3c(-c4ccc(O)cc4)oc4cc(O)cc(O)c4c3=O)[C@H](O)[C@@H](OC(=O)/C=C/c3ccc(O)cc3)[C@@H]2O)ccc1O
8 | > 256 µg/mL | > 256 µg/mL | > 256 µg/mL | > 256 µg/mL | O=C(/C=C/c1ccc(O)cc1)O[C@@H]1[C@@H](O)[C@H](Oc2c(-c3ccc(O)cc3)oc3cc(O)cc(O)c3c2=O)O[C@H](CO)[C@H]1O
